The results in this text go back to ChEMBL document CHEMBL1143253, “Strongylophorines: natural product inhibitors of hypoxia-inducible factor-1 transcriptional pathway” (J Med Chem, 2008).

The nature of test [1]: Cytotoxicity against human U251-HRE cells at 100 uM after 16 hrs by MTT assay. Type of test: functional. The procedure, abridged:
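U251-HRE glioma cells seeded 10000/well, left 24 h, then exposed to compound 16 h at 37 °C under normoxia (the hypoxic arm ran 24 h in a hypoxic incubator). Medium replaced with fresh medium plus 20 µL MTT (1.5 mg/mL) for 3 h, formazan dissolved in DMSO, absorbance read at 570 nm. Percent cytotoxicity from treated vs control A570; triplicate, SE.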
(Tetrazolium dyes change colour on reduction, which living cells bring about.)

A short description of test [2]: Decrease in protein expression of HIF1-alpha in human U251-HRE cells under hypoxic condition at 30 uM. The class given is functional, cell-based. The procedure, abridged:
(§1)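 U251-HRE cells (1 × 10^5) plated in six-well plates, treated after 24 h for 4 h under hypoxia; normoxic and compound-free hypoxic lanes included. Lysis in PBS/0.1% NP-40 with sonication, 100 µg protein on 12.5% polyacrylamide gels. Probed with monoclonal anti-HIF-1α and anti-VEGF (1:500), β-tubulin (1:10000) loading control, HRP anti-mouse secondary, ECL detection.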

Test [3] deals with T1, Hypoxia inducible factors; HIF-1-alpha, HIF-2-alpha (Homo sapiens, UniProt Q16665+Q99814). As to the kind of experiment: Inhibition of hypoxia-induced HIF1 transcriptional activation in human U251-HRE cells by luciferase reporter assay. Type of test: cell-based. The procedure, abridged: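 Stably transfected U251 glioma cells carrying a luciferase reporter driven by three HRE copies, seeded 10000/well and grown 24 h. Compounds in 2-propanol were tested at 1–100 µM for 16 h at 1% O2/5% CO2/94% N2. Cells were lysed and Bright-Glo luminescence read, normalized to vehicle, with ≥15-fold hypoxic induction required. EC50 derived from dose–response; triplicate.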
A general note: Reporter assays use an easily measured gene product as a stand-in for the process of interest.

Test [4] can be described thus: Decrease in protein expression of VEGF in human U251-HRE cells under hypoxic condition at 30 uM. The class given is functional, cell-based. The procedure, abridged:
as §1

For test [5], the target named is T1, Hypoxia inducible factors; HIF-1-alpha, HIF-2-alpha. As to the kind of experiment: Inhibition of hypoxia-induced HIF1 transcriptional activation in human U251-pGL3 cells at 30 uM by luciferase reporter assay. Type of test: cell-based. In a few lines:
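Counter-screen in U251-pGL3 cells, where firefly luciferase is driven by the SV40 promoter/enhancer, run in parallel with the HRE reporter assay. Cells incubated with compound under hypoxia (1% O2), then lysed and luciferase luminescence read. Data normalized to vehicle; triplicate.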

The next test deals with MDA-MB-231. As to the kind of experiment: Antiinvasive activity against human MDA-MB-231 cells. The class given is functional, cell-based.

Activity calls are given as the source filed them. The rule behind the calls is not given here.

As usually defined, the inhibition is the percentage by which the read-out fell short of the control. A higher inhibition goes with a strong effect. For orientation: EC50 means the concentration at which the effect is half-maximal. Regarding `C[C@@]12CC[C@H]3[C@]4(CCC[C@]3(C)C(=O)OC4)[C@H]1CC[C@]1(C)Oc3ccc(O)cc3C[C@@H]21`, in test [1], 100 µM produced 17% inhibition. Besides, the outcome in test [2] and in test [4] was Active. In addition, the EC50 in test [3] stood at 8 µM. In addition, the outcome in test [5] was inactive.
As to `C[C@@]12CC[C@H]3[C@](C)(CCC[C@]3(C)C(=O)O)[C@H]1CC[C@]1(C)Oc3ccc(O)cc3C[C@@H]21`, the outcome in test [2] and in test [4] was Active. Further, in test [3], the EC50 stood at 13 µM. For the same compound, the result in test [5] was inactive.
`C[C@@]12CC[C@H]3[C@]4(CCC[C@]3(C)C(=O)OC4)[C@H]1CC[C@](C)(O)[C@H]2Cc1cc(O)ccc1O`: the values for the EC50 (in the test with MDA-MB-231; in test [3]) were 16 µM and 6 µM, respectively. Further, the outcome in test [2] and in test [4] was Active. In test [5], the result was inactive.
